How the values were obtained:
Endothelin-1 receptor = target: T1, Endothelin-1 receptor (Rattus norvegicus, UniProt P26684); test: Binding affinity towards endothelin A receptor in prolactin secreting rat pituitary cells using [125I]ET1 as radioligand.; assay type: cell-based, Pituitary gland cell
T1 sequence (P26684 whole entry): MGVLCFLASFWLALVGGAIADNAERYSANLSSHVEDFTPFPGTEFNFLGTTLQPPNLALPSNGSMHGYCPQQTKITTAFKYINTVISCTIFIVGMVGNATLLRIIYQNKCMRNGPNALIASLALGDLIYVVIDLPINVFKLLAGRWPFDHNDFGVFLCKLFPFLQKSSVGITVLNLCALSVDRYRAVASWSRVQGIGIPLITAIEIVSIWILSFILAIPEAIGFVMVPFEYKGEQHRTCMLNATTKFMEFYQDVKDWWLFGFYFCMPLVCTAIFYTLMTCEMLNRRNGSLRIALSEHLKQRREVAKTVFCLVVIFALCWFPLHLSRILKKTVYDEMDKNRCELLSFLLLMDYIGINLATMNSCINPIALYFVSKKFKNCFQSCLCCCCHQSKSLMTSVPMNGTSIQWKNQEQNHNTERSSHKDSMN
Procedure, shortened: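 Membranes from rat MMQ pituitary cells (predominantly ETA), kept at 4 °C and stored in Tris/NaCl/MgCl2 buffer pH 7.4 with protease inhibitors. Bound ligand separated by vacuum filtration on glass fiber. Nonspecific binding defined with 1 μM ET-1.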

[1] = target: T2, Endothelin receptor type B (Sus scrofa, UniProt P35463); test: Binding affinity towards endothelin B receptor in porcine cerebellar tissue using [125I]-ET-1 as radioligand.
T2 sequence (P35463 whole entry): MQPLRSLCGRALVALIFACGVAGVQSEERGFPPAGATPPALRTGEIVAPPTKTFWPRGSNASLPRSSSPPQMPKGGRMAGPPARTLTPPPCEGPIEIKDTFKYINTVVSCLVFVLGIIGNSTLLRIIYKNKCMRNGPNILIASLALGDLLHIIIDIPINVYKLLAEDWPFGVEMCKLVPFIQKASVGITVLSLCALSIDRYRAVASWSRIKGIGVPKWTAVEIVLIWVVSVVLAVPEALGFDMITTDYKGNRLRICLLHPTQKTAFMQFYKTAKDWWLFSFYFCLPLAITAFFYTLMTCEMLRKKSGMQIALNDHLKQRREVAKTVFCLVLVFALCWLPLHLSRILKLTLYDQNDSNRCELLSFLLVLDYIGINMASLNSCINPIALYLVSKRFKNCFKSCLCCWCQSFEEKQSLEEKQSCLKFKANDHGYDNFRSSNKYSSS
Procedure, shortened: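 Membranes from porcine cerebellar tissue (ETB), kept at 4 °C and stored in Tris/NaCl/MgCl2 buffer pH 7.4 with protease inhibitors. Bound and free separated by glass-fiber filtration. Nonspecific binding measured with 1 μM ET-1.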

[2] = Area under curve was determined in portal blood of rat when administered intradermally; assay type: ADME, organism-based; parameters: concentration or dose not given beside the values; settings: in the assay text read “intraduodenally” for “intradermally”
Procedure, shortened: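 Male Sprague–Dawley rats (~225 g), fasted overnight and anesthetized with inactin (100 mg/kg ip). Pylorus ligated; carotid and portal vein catheterized. Intraduodenal dose 10 mg/kg at t = 0. Portal blood drawn at 10, 30 and 60 min; drug measured by HPLC-UV at 226 nm against plasma standards (0.01–50 μg/mL). AUC calculated by trapezoidal rule.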

[3] = Oral bioavailability in rat; assay type: ADME, organism-based; settings: in vivo
Procedure, shortened: (§1)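 Male Sprague–Dawley rats, n = 4 per group. Vehicle: ethanol:propylene glycol:D5W (20:30:50) with 1 mol equiv NaOH. Dosing: 5 mg/kg iv jugular bolus, or 10 mg/kg oral gavage. Tail-vein plasma sampled 0.1 (iv only) to 12 h and analyzed by HPLC after extraction. Trapezoidal AUC extrapolated to infinity. F from dose-corrected oral versus iv AUC.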

[4] = Maximum concentration of compound in plasma administered orally to rats; assay type: ADME, organism-based; parameters: route oral; settings: rat, po; procedure, shortened: as §1
[5] = Area under curve was determined in carotid blood of rat when administered intraduodenally; parameters: concentration or dose not given beside the values
[6] = Time taken to decrease the plasma concentration to half of the maximum concentration when compound was administered intravenously in rats; assay type: ADME, organism-based; settings: rat, iv; procedure, shortened: as §1

| IC50 (Endothelin-1 receptor) | IC50 [1] | AUC [2] | bioavailability [3] | Cmax [4] | AUC [5] | half-life [6] | Structure (SMILES) |
| --- | --- | --- | --- | --- | --- | --- | --- |
| 930 nM | > 100000 nM | – | – | – | – | – | CCCCN(CCCC)C(=O)CN1C[C@H](c2cccnc2)[C@@H](C(=O)O)[C@@H]1c1ccc(OC)cc1 |
| 1.3 nM | 4100 nM | – | – | – | – | – | CCCCN(CCCC)C(=O)CN1C[C@H](c2ccc(OC)cc2)[C@@H](C(=O)O)[C@@H]1c1ccc(OC)cc1 |
| 2300 nM | 25000 nM | – | – | – | – | – | CCCN(C)C(=O)CN1C[C@H](c2ccc3ccccc3c2)[C@@H](C(=O)O)[C@@H]1c1ccc(OC)cc1 |
| 407 nM | 72000 nM | – | – | – | – | – | CCCN(C)C(=O)CN1C[C@H](c2ccc(OC)cc2OC)[C@@H](C(=O)O)[C@@H]1c1ccc(OC)cc1 |
| 0.6 nM | 2600 nM | 8830 ng·h/mL | 33% | 1500 ng/mL | 3000 ng·h/mL | 1.1 h | CCCCN(CCCC)C(=O)CN1C[C@H](c2ccc3c(c2)CCO3)[C@@H](C(=O)O)[C@@H]1c1ccc(OC)cc1 |
| 1700 nM | – | – | – | – | – | – | CCCN(C)C(=O)CN1C[C@H](c2cccc(OC)c2)[C@@H](C(=O)O)[C@@H]1c1ccc(OC)cc1 |
| 258 nM | 13000 nM | – | – | – | – | – | CCCN(C)C(=O)CN1C[C@H](c2ccc3ccoc3c2)[C@@H](C(=O)O)[C@@H]1c1ccc(OC)cc1 |
| 0.7 nM | 5000 nM | 9000 ng·h/mL | 38% | 4700 ng/mL | 6170 ng·h/mL | 4.7 h | CCCCN(CCCC)C(=O)CN1C[C@H](c2ccc3ccoc3c2)[C@@H](C(=O)O)[C@@H]1c1ccc(OC)cc1 |
| 176 nM | 16000 nM | – | – | – | – | – | CCCN(C)C(=O)CN1C[C@H](c2ccc(OC)cc2)[C@@H](C(=O)O)[C@@H]1c1ccc(OC)cc1 |
| 1.5 nM | – | – | – | – | – | – | CCCCN(CCCC)C(=O)CN1C[C@H](c2ccc3c(c2)CCC3)[C@@H](C(=O)O)[C@@H]1c1ccc(OC)cc1 |
| 2300 nM | 32000 nM | – | – | – | – | – | CCCN(C)C(=O)CN1C[C@H](c2cccc3ccccc23)[C@@H](C(=O)O)[C@@H]1c1ccc(OC)cc1 |
| 5 nM | 16000 nM | – | – | – | – | – | CCCCN(CCCC)C(=O)CN1C[C@H](c2cccc(F)c2)[C@@H](C(=O)O)[C@@H]1c1ccc(OC)cc1 |
| 0.5 nM | 5100 nM | 4000 ng·h/mL | 39% | 1600 ng/mL | 2330 ng·h/mL | 3.2 h | CCCCN(CCCC)C(=O)CN1C[C@H](c2ccc3occc3c2)[C@@H](C(=O)O)[C@@H]1c1ccc(OC)cc1 |
| – | 34000 nM | – | – | – | – | – | CCCN(C)C(=O)CN1C[C@H](c2cccc3occc23)[C@@H](C(=O)O)[C@@H]1c1ccc(OC)cc1 |
| 310 nM | 11000 nM | – | – | – | – | – | CCCN(C)C(=O)CN1C[C@H](c2ccc3c(c2)CCC3)[C@@H](C(=O)O)[C@@H]1c1ccc(OC)cc1 |
| 14 nM | 77000 nM | – | – | – | – | – | CCCCN(CCCC)C(=O)CN1C[C@H](c2ccc(F)cc2)[C@@H](C(=O)O)[C@@H]1c1ccc(OC)cc1 |
| 0.8 nM | – | – | – | – | – | – | CCCCN(CCCC)C(=O)CN1C[C@H](c2ccc3c(c2)OCCO3)[C@@H](C(=O)O)[C@@H]1c1ccc(OC)cc1 |
| 1.5 nM | 17000 nM | – | – | – | – | – | CCCCN(CCCC)C(=O)CN1C[C@H](c2ccc(F)c(F)c2)[C@@H](C(=O)O)[C@@H]1c1ccc(OC)cc1 |
| 310 nM | 35000 nM | – | – | – | – | – | CCCN(C)C(=O)CN1C[C@H](c2ccc(F)c(F)c2)[C@@H](C(=O)O)[C@@H]1c1ccc(OC)cc1 |
| 3.7 nM | 48000 nM | – | – | – | – | – | CCCCN(CCCC)C(=O)CN1C[C@H](c2ccc(OC)cc2OC)[C@@H](C(=O)O)[C@@H]1c1ccc(OC)cc1 |
| 730 nM | 31000 nM | – | – | – | – | – | CCCN(C)C(=O)CN1C[C@H](c2ccc(OC)c(OC)c2)[C@@H](C(=O)O)[C@@H]1c1ccc(OC)cc1 |
| – | > 100000 nM | – | – | – | – | – | CCCN(C)C(=O)CN1C[C@H](c2ccccc2)[C@@H](C(=O)O)[C@@H]1c1ccc(OC)cc1 |
| – | – | 10700 ng·h/mL | 68% | 3200 ng/mL | 5830 ng·h/mL | 3.5 h | CCCCN(CCCC)C(=O)CN1C[C@H](c2ccc3c(c2)OCO3)[C@@H](C(=O)O)[C@@H]1c1ccc(OC)cc1 |
| 5100 nM | 35000 nM | – | – | – | – | – | CCCN(C)C(=O)CN1C[C@H](c2ccc3cc[nH]c3c2)[C@@H](C(=O)O)[C@@H]1c1ccc(OC)cc1 |
| 130 nM | 19000 nM | – | – | – | – | – | CCCN(C)C(=O)CN1C[C@H](c2ccc3c(c2)CCO3)[C@@H](C(=O)O)[C@@H]1c1ccc(OC)cc1 |
| 2 nM | 11000 nM | – | – | – | – | – | CCCCN(CCCC)C(=O)CN1C[C@H](c2cccc3occc23)[C@@H](C(=O)O)[C@@H]1c1ccc(OC)cc1 |
| 1 nM | 960 nM | 12200 ng·h/mL | 68% | 4000 ng/mL | 6170 ng·h/mL | 4.7 h | CCCCN(CCCC)C(=O)CN1C[C@H](c2ccc3c(c2)OCC3)[C@@H](C(=O)O)[C@@H]1c1ccc(OC)cc1 |
| 137 nM | 6400 nM | – | – | – | – | – | CCCN(C)C(=O)CN1C[C@H](c2ccc3c(c2)OCC3)[C@@H](C(=O)O)[C@@H]1c1ccc(OC)cc1 |
| 130 nM | 35000 nM | – | – | – | – | – | CCCN(C)C(=O)CN1C[C@H](c2ccc3c(c2)OCCO3)[C@@H](C(=O)O)[C@@H]1c1ccc(OC)cc1 |
